In PMC4636458 (Molecular cancer therapeutics, 2015):
Where two headings read alike, the source gives them in different places.

Biological target: recombinant human ezrin (Homo sapiens, UniProt P15311)
Assay: SPR
Assay type: binding
Settings: read-out: KD (μM)^a, HBS-P pH 7.4, 2-10% DMSO, room temperature
Method in brief: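 Untagged full-length recombinant human ezrin was expressed in E. coli M15 [pREP4] from a pQE16 vector. It was amine-coupled (~10,000 RU) in sodium acetate pH 4.5 to the second flow cell of a CM5 chip, with the first flow cell left empty for background subtraction. Running buffer was HBS-P (10 mM HEPES pH 7.4, 150 mM NaCl, 0.05% P20) with 2–10% DMSO. Seven concentrations (0.78–50 μM) were injected in triplicate over ezrin and control surfaces.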

Sequence of recombinant human ezrin (P15311 whole entry): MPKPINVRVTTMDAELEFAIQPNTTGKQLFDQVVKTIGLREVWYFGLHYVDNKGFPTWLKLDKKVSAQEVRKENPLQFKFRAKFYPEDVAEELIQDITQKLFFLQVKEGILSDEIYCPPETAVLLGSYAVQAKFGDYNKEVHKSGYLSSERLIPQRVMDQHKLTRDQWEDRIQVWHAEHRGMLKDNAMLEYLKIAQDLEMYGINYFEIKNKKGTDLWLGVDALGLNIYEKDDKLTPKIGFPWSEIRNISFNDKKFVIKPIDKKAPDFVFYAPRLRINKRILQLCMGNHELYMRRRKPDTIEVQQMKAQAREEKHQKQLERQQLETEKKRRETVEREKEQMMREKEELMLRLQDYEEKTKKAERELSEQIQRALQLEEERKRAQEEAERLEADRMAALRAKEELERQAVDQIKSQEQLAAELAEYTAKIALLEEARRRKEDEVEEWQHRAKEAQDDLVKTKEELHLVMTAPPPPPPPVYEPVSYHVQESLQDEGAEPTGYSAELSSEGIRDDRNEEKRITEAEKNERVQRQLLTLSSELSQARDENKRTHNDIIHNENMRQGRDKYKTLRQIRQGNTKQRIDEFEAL

Row | Compound | Kd (n=3) | Kd (n=5) | further results
1 | CN1CCN(c2ccc(Nc3c4ccccc4nc4ccccc34)cc2)CC1 [MMV006172] | 6.1 ± 2.8 µM |  | 
2 | CC1CCN(Cc2ccc(NC(=O)c3cc4ccc5cccnc5c4[nH]3)cc2)CC1 [MMV020549] | 10.7 ± 0.4 µM |  | 
3 | CCn1c(SCC(=O)Nc2cc(C(F)(F)F)ccc2Cl)nc2ccccc2c1=O [MMV666103] |  |  | Kd (n=4): 2.6 ± 1 µM
4 | CN(N=O)C1=C(NC2CCCCC2)C(=O)c2ccccc2C1=O [MMV667492] |  |  | Kd (n=2): 29.4 ± 4.4 µM

Second part, led by results:

Row | Kd (n=3) | Kd (n=5) | Compound | further results
5 |  | 2.1 ± 1 µM | COc1ccc(CCN2CCC(CN(C)Cc3cnn(-c4ccccc4)c3)CC2)cc1 [MMV666069] | 
6 |  | 3.1 ± 1.6 µM | CCOC(=O)c1cn(CC)c2cc(N(C)CCc3ccc(OC)c(OC)c3)c(F)cc2c1=O [MMV665977] | 
